# The list is not random: actives were taken first. Their share in the collection is about 1.4%.
# Arrestin-AP2 inh = inhibitors of beta-arrestin/AP2 binding, primary screen, biochemical, GPCR trafficking, flow cytometry; beta-arrestin 1 C-terminal peptide binding to AP2 beta2-adaptin appendage (human); FITC-arrestin peptide / GST-AP2 beads; AP2 beta2 appendage carries R879A mutation; inhibition, % at 10 µM; hit rate 0.31% among 340,000; AID 504490, 2011;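 active = inhibition above a set limit, near 3 SD of compounds lacking own fluorescence, cut at about 54% in these data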;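 also: plate controls were DMSO wells for no effect and 5 µM unlabelled arrestin peptide for full effect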
#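 System: GST-tagged AP2 beta2-adaptin appendage (R879A) on 4 µm glutathione beads / Reagent: FITC-arrestin peptide, 50 nM / Detection: HyperCyt-sampled flow cytometry, FL1 channel, ex 488/em 535 nm / Timing: 12 min plus 1 h, RT / Buffer or medium: PBS plus Tween 20 (0.05%) and BSA (0.1%)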
# HTR5A ag ctr = HTR5A agonists in luminescence cell assay, primary screen, counter-screen for OPRM1-OPRD1 heterodimer agonist project, full-deck HTS; cell-based; activation, % at 9.3 µM; hit rate 0.61% among 340,000; AID 504692, 2011; in the data active = activation mostly above about 9.5%, no sharp cut-off; inactive = mostly below about 7.6%;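 also: 0% = cells with vehicle only and 100% = reference agonist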
# MOR-DOR inv ag = inverse agonists of MOR-DOR heterodimerization, primary screen, cell-based, luminescence; Mu-type opioid receptor (Homo sapiens) + Delta-type opioid receptor (Homo sapiens), …; cell-based MOR-DOR heterodimer luminescence, inverse agonism; inhibition, % at 9.3 µM; hit rate 0.21% among 340,000; in the data active = inhibition above about 22%, passing the limit was not always enough;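 also: 0% = cells with DMSO and 100% = wells without cells with DMSO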
# Target sequence (P35372 whole entry, looked up): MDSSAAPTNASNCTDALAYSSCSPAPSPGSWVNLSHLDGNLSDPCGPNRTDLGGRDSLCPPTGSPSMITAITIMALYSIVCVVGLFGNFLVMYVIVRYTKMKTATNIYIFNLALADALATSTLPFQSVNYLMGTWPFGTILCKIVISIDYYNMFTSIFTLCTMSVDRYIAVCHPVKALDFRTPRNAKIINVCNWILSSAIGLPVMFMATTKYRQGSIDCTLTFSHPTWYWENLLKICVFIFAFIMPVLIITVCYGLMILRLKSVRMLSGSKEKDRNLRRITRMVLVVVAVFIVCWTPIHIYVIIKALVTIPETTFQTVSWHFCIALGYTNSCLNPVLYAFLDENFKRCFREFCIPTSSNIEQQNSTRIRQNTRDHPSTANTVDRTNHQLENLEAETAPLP
# Target sequence (P41143 whole entry, looked up): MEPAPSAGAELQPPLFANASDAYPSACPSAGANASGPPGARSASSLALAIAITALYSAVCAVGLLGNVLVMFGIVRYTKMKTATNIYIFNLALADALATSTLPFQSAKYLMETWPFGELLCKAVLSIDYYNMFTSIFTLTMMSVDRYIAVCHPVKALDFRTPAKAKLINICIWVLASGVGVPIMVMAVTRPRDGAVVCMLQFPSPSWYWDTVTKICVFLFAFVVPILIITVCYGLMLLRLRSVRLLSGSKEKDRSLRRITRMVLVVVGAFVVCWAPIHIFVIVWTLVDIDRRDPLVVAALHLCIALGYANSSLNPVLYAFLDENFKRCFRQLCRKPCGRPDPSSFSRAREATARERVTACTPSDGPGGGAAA
# DAGLB inhibitor = DAGLB lipase inhibitors, primary screen, biochemical, fluorescence, HTS | HEK293T DAGLB membrane lysate, EnzChek fluorogenic substrate | inhibition, % at 5.17 µM | hit rate 0.059% among 340,000; in the data active = inhibition above about 34%;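 also: 0% = enzyme with vehicle and 100% = wells lacking enzyme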
# MOR-DOR ag-1 = agonists of OPRM1-OPRD1 heterodimerization, primary screen, cell-based, luminescence; Mu-type opioid receptor (Homo sapiens) + Delta-type opioid receptor (Homo sapiens), …; cells; activation, % at 9.3 µM; hit rate 0.3% among 340,000; AID 504326, 2011;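 also: 0% = vehicle-treated cells and 100% = reference agonist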
# HTR5A inv ag = HTR5A inverse agonists in luminescence cell assay, primary screen, counter-screen for OPRM1-OPRD1 heterodimer inverse agonist project, full-deck HTS; HTR5A cell line, inverse agonism; inhibition, % at 9.3 µM; hit rate 0.083% among 340,000; AID 504634, 2011; in the data active = inhibition mostly above about 23%, no sharp cut-off; inactive = mostly below about 18%;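 also: 0% = cells with DMSO and 100% = no-cell wells with DMSO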
# MOR-DOR ag-2 = OPRM1-OPRD1 heterodimerization promoters, counter-screen for HTR5A agonist project, cell-based, luminescence. shares compounds with HTR5A ag ctr. U2OS counter-screen cells, complementation luminescence, 3 h. activation, % at 9.3 µM. hit rate 13% among 800. AID 504913, 2011
# HTR5A ag confirm = HTR5A agonists, retest of hits, confirmation, cell-based, luminescence. activation, % at 9.3 µM. AID 504915, 2011. HTR5A agonist cell assay. hit rate 17% among 800. shares compounds with HTR5A ag ctr; in the data active = activation above about 17%;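 also: 0% = cells with vehicle only and 100% = full reference agonist response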
# Active calls of the source: *; · = no result shown. Rule as the data show it, unless noted: active = activation above about 18%; inactive = the rest.
SMILES,Arrestin-AP2 inh,HTR5A ag ctr,MOR-DOR inv ag,DAGLB inhibitor,MOR-DOR ag-1,HTR5A inv ag,MOR-DOR ag-2,HTR5A ag confirm
O=C(c1ccc2ncsc2c1)N1CCN(c2ccccc2Cl)CC1,-24,-3,0,-6,0,-27,·,·
Cn1c(N/N=C2\CCCc3ccccc32)nc2c1c(=O)n(Cc1ccc(F)cc1)c(=O)n2C,4,15*,-6,-1,1,-17,0,12
CC(C)(C)c1ccc(C(=O)NN=C2CCCC2)cc1,6,15*,-10,-5,2,-24,1,1
Cn1c(=O)c2c(ncn2CC(=O)OCC(=O)c2ccc(Br)cc2)n(C)c1=O,·,·,·,-1,·,·,·,·
COc1ccc(C)cc1NC(=O)CSc1nnc(-c2ccc(Br)cc2)o1,-6,22*,-9,-6,2,-17,2,2
O=C(N=Nc1c(O)[nH]c2ccc([N+](=O)[O-])cc12)c1ccccc1[N+](=O)[O-],-4,-7,22,2,-4,17,·,·
Cc1ccc(S(=O)(=O)N2CCCCC2)cc1NC(=O)c1ccc(=O)[nH]c1,·,·,·,0,·,·,·,·
CCOc1cc(CNCC2CCCN2CC)cc(Cl)c1OC (stereo unspecified),28,19*,6,0,-1,-53,1,1
O=C(Oc1c(CN2CCOCC2)cc(Cl)c2cccnc12)c1cccs1,29,-4,-2,1,0,10,·,·
O=C(O)c1nccnc1C(=O)NCCc1c[nH]c2ccccc12,26,16*,18,-3,-3,-5,0,12
CCCOc1ccc(C(=O)OCC(=O)c2c(N)n(C)c(=O)n(C)c2=O)cc1OCC,17,2,-4,-1,1,-4,·,·
O=C(NCc1nnc2c(C(F)(F)F)cc(Cl)cn12)C1CCCC1,-1,3,1,-2,0,14,·,·
O=C(CN1C(=O)CSc2ncccc21)NCCN1CCOCC1,50,16*,4,0,-1,-48,0,1
Cc1cc(C)n(-c2ccc(C(=O)N3CCN(S(=O)(=O)c4ccc(Br)cc4Cl)CC3)cc2)n1,·,·,·,-1,·,·,·,·
Cc1ccc(Nc2nc(N)nc(CN3CCN(Cc4ccc5c(c4)OCO5)CC3)n2)cc1Cl,-2,18*,-6,2,1,-18,0,5
O=C(Nc1ccc(C(=O)N2CCCC2)cc1)c1ccccc1[N+](=O)[O-],-15,18*,-2,-2,0,26,0,5
CN1CCN(S(=O)(=O)c2ccc(NC(=O)Nc3cccc(Cl)c3)cc2)CC1,13,17*,-33,8,6,-89,8,7
CC1CCCCC1=NNC(=O)c1ccccc1 (stereo unspecified),·,·,·,0,·,·,·,·
CCCCCCCCCCOC(=O)Cn1c(COc2ccccc2OC)[n+](C)c2ccccc21,-8,14*,-41,6,9,-53,37*,9
CN(Cc1ccccc1Cl)C(=O)c1cnccc1C(F)(F)F,5,15*,11,-2,-2,-4,0,3
N#Cc1c([N+](=O)[O-])cc([N+](=O)[O-])cc1S(=O)(=O)Cc1ccccc1,5,-4,-23,13,6,12,·,·
CCN(CC)c1ccc(-c2nn3c(-c4n[nH]c5c4CCC5)nnc3s2)cc1,15,16*,9,6,-2,-18,9,9
COc1cccc(NC(=O)C2CSC3(C)CCC(=O)N23)c1 (stereo unspecified),-4,-7,6,-2,-1,20,·,·
CC[n+]1c(/C=C(\C)SC)sc2ccccc21,-5,1,15,2,-3,2,·,·
Cc1nc2ccc(NC(=O)c3cccs3)cc2c(=O)n1Cc1ccc(Cl)cc1,8,15*,-9,1,2,-39,-2,-3
SMILES,Arrestin-AP2 inh,HTR5A ag ctr,MOR-DOR inv ag,DAGLB inhibitor,MOR-DOR ag-1,HTR5A inv ag,MOR-DOR ag-2,HTR5A ag confirm
COC(=O)c1c(NC2=NS(=O)(=O)c3ccccc32)sc2c1CCC(C(C)(C)C)C2 (stereo unspecified),13,-3,9,0,-2,8,·,·
Cc1ccc(OCCn2c(CCNC(=O)C(C)C)nc3ccccc32)cc1,1,20*,13,-2,-2,-55,5,11
COc1ccc(Nc2nnc(Cc3ccccc3)c(=O)[nH]2)c(OC)c1,3,17*,-14,3,2,-31,4,-1
O=C(CCC(=O)OCC(=O)c1ccc([N+](=O)[O-])cc1)NC1CCCCC1,4,-5,17,0,-3,-18,·,·
O=C(NCCc1ccc(F)cc1)C(=O)NCC1CCCN1S(=O)(=O)c1cccs1 (stereo unspecified),1,15*,-19,3,3,-40,2,0
CCCCCCn1c(=O)n2n(c1=O)[C@@H]1CN(S(=O)(=O)c3ccc(C)cc3)C[C@]1(O)[C@@H](OC(=O)NCc1ccccc1)C2,·,·,·,11,·,·,·,·
Cc1ccnc(NS(=O)(=O)c2ccc(Oc3ccccc3)cc2)c1,22,7,9,0,-2,0,·,·
CCC(=O)OCC(=O)N=c1sccn1Cc1ccccc1Cl,-7,-5,3,3,-1,10,·,·
O=C(c1ccoc1)N1CCN(c2cc(-c3ccccc3)nc3cc(-c4ccc(Br)cc4)nn23)CC1,·,·,·,0,·,·,·,·
CCN(CC)C(=O)C1=C(C)N(CCCN2CCCC2=O)C(=O)C(CC(=O)NCCCCc2ccccc2)C1 (stereo unspecified),·,·,·,2,·,·,·,·
O=C(NCCc1c[nH]c2ccccc12)c1cccc(S(=O)(=O)Nc2ccccc2Cl)c1,-1,0,8,3,-2,2,·,·
O=S(=O)(NCc1ccc2c(c1)OCO2)c1ccc(F)c(F)c1,7,15*,6,0,-1,-19,1,2
C[C@@H]1CN([C@H](C)CO)S(=O)(=O)c2ccc(C#CCN(C)C)cc2O[C@@H]1CN(C)Cc1ccccc1F,·,·,·,1,·,·,·,·
Cc1nc(NC(=O)c2ccc(Br)o2)ccc1Br,20,11,-8,-10,2,-27,·,·
N#Cc1ccccc1S(=O)(=O)N1CCN(C(=O)CN(Cc2ccco2)Cc2cccs2)CC1,·,·,·,0,·,·,·,·
CN(C)C(CNS(=O)(=O)c1ccc(F)cc1)c1cccnc1 (stereo unspecified),5,-4,10,1,-2,-4,·,·

# Screens deposited in PubChem by several laboratories.
